Assay outcomes: PubChem, Columbia University Molecular Screening Center
Insulin prom act: TRM-6 insulin promoter activation; actives 0.81% (n = 130,000); AID 1296; TRM-6 cells, insulin promoter eGFP reporter, imaging; plate-scaled: unstimulated 0, stimulated control 100; activation, % at 2 µM;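 active = activation at 2 µM above a set limit, confirmed on inspection of the cell images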;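 note: share of cells whose green reporter signal exceeds an intensity cutoff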
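System – human fetal islet-derived TRM-6 cells with tamoxifen-inducible insulin promoter–eGFP reporter · Amount – 1,000 cells per well · Schedule – overnight tamoxifen, then two-day compound incubation at 37 °C · Detection – high-content imaging of fixed cells with Hoechst nuclear stain · Read-out – percent cells above green-intensity threshold, converted to percent activation versus plate controls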
* hit, by the source's call. Only a selection was taken, and hits are over-represented in it overall.

SMILES	Insulin prom act
C#CCn1c(=NC(=O)c2cc(-c3cccs3)nc3ccccc23)sc2cc(S(N)(=O)=O)ccc21	0
CS(=O)(=O)n1nc(-c2ccc(Cl)cc2)nc1SCc1ccccc1	-7
COc1ccc(OC)c(-c2c(C#N)c(N)nc3c2c(=O)nc2sccn23)c1	0
N#CC1=C(N)C(C#N)(C#N)C(c2cccnc2)C2CN(C(=O)OCc3ccccc3)CC=C12 (configuration not stated)	115
O=C(Nc1ccccc1N1CCOCC1)c1cc(-c2ccncc2)nc2ccccc12	236*
COc1ccc(OC)c(NC(=O)Cc2coc3ccc4ccccc4c23)c1	-7
C=CCNc1sc(C(=O)c2ccccc2)c(N)c1-c1nc2ccccc2s1	2
CC(=O)CCn1cnc([N+](=O)[O-])n1	-7
CCc1ccc(S(=O)(=O)NCc2csc(-c3cccnc3)n2)s1	857*
C=CC(=O)NC(C)(C)CCN1CCOCC1	7
O=c1c(-c2ccco2)[n+]([O-])c2ccccc2n1OCc1ccccn1	-5
CN(C)c1ccc(/C=C/c2ccncc2)cc1	87*
COc1ccccc1-n1c(C)cc(C=O)c1C	-7
CN(C)C(=O)NC(Nc1ccc(Cl)cc1Cl)C(Cl)(Cl)Cl (configuration not stated)	0
CC(=O)c1cccc(NC(=O)c2nccnc2C(=O)O)c1	-71
N#CCC(=O)N1CCN(C=O)CC1	5
Cc1ccnc(N(C(=O)c2cccs2)C(=O)c2cccs2)c1	84*
CCOC(=O)Cn1c(=O)sc2ccccc21	0
Cc1cc(NC(=O)c2ccc(S(=O)(=O)N(C)C)cc2)no1	8
CC(NS(=O)(=O)c1ccc(CCC(=O)NCc2cccnc2)cc1)c1ccccc1 (configuration not stated)	133
C=C(C)Cn1c(SCC(=O)O)nnc1-c1ccc(OC)cc1	-3
COc1ccc(N2CCN(S(=O)(=O)c3cccs3)CC2)cc1	500*
C=CCn1cc(C(=O)OC)c(=O)c2cc(S(=O)(=O)N3CCC(C)CC3)ccc21	0
CCOc1ccc(S(=O)(=O)NN)cc1	3
CC(C)Cn1c(SCC(=O)N2CCCCC2)nc2ccccc2c1=O	269
SMILES	Insulin prom act
COC(=O)c1ccc(NS(=O)(=O)c2ccc(SC)cc2)cc1	730*
Cc1ccc(CCC(=O)Nc2ccccc2F)s1	0
CCP(=O)(c1ccccc1)C(C)(C)O (configuration not stated)	7
CCOC(=O)C1CCN(C(=O)C2CCCCC2)CC1	562*
C/C(N)=C(/C#N)C(=O)CSc1nnc(COc2cc(C)ccc2C)o1	3
CN(C(=O)COc1ccccc1C(=O)NCCc1ccccc1)c1ccccc1	0
CCOc1ccc(NC(=S)NC(C)c2cccs2)cc1 (configuration not stated)	7
Cn1cccc1C(=O)NC(=O)COC(=O)c1cc(S(=O)(=O)N2CCCCC2)ccc1Cl	-7
C=CCn1c(CCNC(=O)c2cccs2)nnc1SCC(=O)c1ccc(Br)cc1	-7
O=C(Nc1cccnc1)c1ccc(COc2ccccc2Cl)o1	0
O=C(O)c1ccc(COc2ccc(Cl)cc2)o1	8
c1ccc2[nH]c(CN3CCOCC3)nc2c1	-3
Cn1cc(CC(=O)NCCN2CCOCC2)c2ccccc21	0
COc1ccc(C2(NC(C)=O)CCN(C(=O)c3cccs3)CC2)cc1	289
Cc1ccccc1-c1cc(C(=O)Nc2sc(C(=O)OC(C)C)c(C)c2C#N)c2ccccc2n1	0
COc1ccc(/C(N)=N/OC(=O)Cc2ccc(OC)c(OC)c2)cc1	210*
CCOC(=O)c1cnc(SCc2ccc(C(C)(C)C)cc2)nc1N	514*
Cc1cc(C(=O)CCl)c(C)n1CCc1ccc(F)cc1	-100
COc1cc2c(cc1NC(=O)CSCC(=O)O)oc1ccccc12	-7
